Screens: PubChem, The Scripps Research Institute Molecular Screening Center
Only some compounds are listed: those with a hit (about 2.1% of all), similar ones and a draw of the others.
PKA-R1A activ = activates the PKA-R1A holoenzyme complex; 340,000 compounds, 0.083% hits; PKA-R1A dissociation, Cy5-IP20 fluorescence polarization; scaled: DMSO 0%, 113 µM cGMP 100%; AID 504707; activation, % at 11.4 µM; P00514+P68181;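 active = percent activation above the mean of all tested compounds plus 3 SD, cut at about 19% in these data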;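 note: higher means more PKAc released from R1A so a rise in polarization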
PKA-R2B activ = PKA-R2B complex activation; PKA-R2B holoenzyme dissociation, Cy5-IP20 fluorescence polarization; R2B truncated from residue 108, S112A mutant; 0% DMSO only, 100% 113 µM cGMP; activation, % at 11.4 µM; 340,000 compounds, 0.079% hits;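 active = activation above a cutoff set at the mean over all compounds plus 3 SD, cut at about 18% in these data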;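 note: higher means more holoenzyme dissociation and a rise in polarization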
Target sequence (P31323 whole entry, looked up, other chains not shown, the tested form may be a part): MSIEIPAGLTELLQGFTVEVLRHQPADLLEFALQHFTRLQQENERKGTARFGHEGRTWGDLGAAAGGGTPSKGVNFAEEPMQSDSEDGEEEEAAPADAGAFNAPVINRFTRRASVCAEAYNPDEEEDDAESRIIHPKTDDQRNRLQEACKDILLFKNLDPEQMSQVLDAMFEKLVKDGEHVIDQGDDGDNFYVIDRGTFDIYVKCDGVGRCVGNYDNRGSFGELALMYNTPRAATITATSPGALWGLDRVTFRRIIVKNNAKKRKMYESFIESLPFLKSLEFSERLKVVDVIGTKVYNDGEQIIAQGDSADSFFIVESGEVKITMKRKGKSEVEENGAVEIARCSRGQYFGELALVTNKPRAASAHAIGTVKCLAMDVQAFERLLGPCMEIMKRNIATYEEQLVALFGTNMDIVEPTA
MsrA inh = bovine MsrA inhibition; purified bovine MsrA, absorbance read-out; inhibition, % at 15.5 µM; 360,000 compounds, 0.75% hits; in the data active = inhibition above about 4.5%;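 note: 0% = vehicle wells with enzyme and 100% = reference inhibitor wells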
IMP-1 inh = inhibitors of Pseudomonas aeruginosa IMP-1 metallo-beta-lactamase; purified IMP-1, nitrocefin hydrolysis, epi-absorbance fluorescence; 290,000 compounds, 0.45% hits; inhibition, % at 5.6 µM;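 active = inhibition above the mean plus 3 SD of all compounds in the same screening run, cut at about 4.5% in these data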;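 note: 0% = IMP-1 with DMSO and 100% = DMSO wells lacking enzyme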
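system = purified recombinant IMP-1 beta-lactamase | amount = 0.2 nM IMP-1, as dispensed | medium = HEPES buffer pH 7.1 with ZnSO4 and Brij 35 | times = 25 °C, 15 min preincubation, 25 min reaction | detection = plate fluorescence quenching by hydrolysis product, ex 480/em 530 nm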
VIM-2 inhibitor = blocks Pseudomonas aeruginosa VIM-2 metallo-beta-lactamase. inhibition, % at 5.6 µM. 290,000 compounds, 0.89% hits. purified VIM-2, nitrocefin hydrolysis, epi-absorbance fluorescence;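 active = inhibition above the mean of all tested compounds plus 3 SD, cutoff set per screening run, cut at about 7.5% in these data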;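 note: red hydrolysis product quenches plate fluorescence so inhibitors raise well fluorescence; 0% = enzyme with DMSO and 100% = DMSO without enzyme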
MsrA act = bovine methionine sulfoxide reductase A activation. activation, % at 10.6 µM. 360,000 compounds, 0.3% hits. purified bovine MsrA, absorbance read-out; in the data active = activation above about 7.5%;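 note: 0% = vehicle and 100% = reference activator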
Starred values were filed as active, the others as inactive; i = inactive; . = no result shown.

SMILES	PKA-R1A activ	PKA-R2B activ	MsrA inh	IMP-1 inh	VIM-2 inhibitor	MsrA act
O=C(N/C(=C/c1ccc(Br)cc1)C(=O)N1CCOCC1)c1ccco1	-12.2	-3.2	1.5	-1.9	-1.0	-3.2
COc1cccc(-c2c(C(=O)O)cc(O)c3ccc(OC)cc23)c1	-3.3	-1.1	1.0	.	.	-0.5
CSc1nc(-c2ccccc2)cc(C)c1C#N	4.5	-8.7	-0.5	1.0	1.7	-4.2
CCCCCCC(=O)Nc1nc(C)c(-c2csc(Nc3cc(OC)ccc3OC)n2)s1	-12.2	-4.2	0.8	10.0*	-2.4	-0.9
CC(C)c1ccc(NC(=O)Nc2nc(C(N)COCc3ccccc3)cs2)cc1 (stereo unspecified)	.	.	0.3	.	.	-1.5
O=C1C(=Cc2cccc(O)c2O)SC(=S)N1CCCN1CCOCC1	-5.0	-4.2	3.4	.	.	3.6
O=C(CN1CCN(c2ccccn2)CC1)Nc1ccc(OC(F)(F)F)cc1	7.7	8.8	-0.4	6.1*	-5.1	-3.2
Cc1cc(C)c(S(=O)(=O)/N=C2/C=C(SCC(=O)O)C(=O)c3ccccc32)cc1C	0.7	-8.6	.	0.0	1.6	9.4*
Cc1ccc([C@@H]2C[C@H]3[C@@H](CN2S(=O)(=O)c2ccc(Cl)cc2)C(=O)C[C@@H](c2ccc(Cl)cc2)N3S(=O)(=O)c2ccccc2C)cc1	-6.2	-0.5	0.6	.	.	-6.0
O=c1[nH]cnc2c1C(c1ccc(Cl)cc1)c1c(nc[nH]c1=O)O2	18.9*	-3.4	.	-4.2	-3.0	-12.9
FC(F)(F)c1cc(Cl)c2nnc(-c3ccccn3)n2c1	-17.9	-4.8	-0.2	-4.4	8.1*	-3.2
O=C(C/C=N\OCc1c(Cl)cccc1Cl)Oc1ccc(Cl)cc1Cl	-0.5	-9.6	0.3	11.8*	-2.1	-1.1
O=C(O)C1Nc2c(Cl)cc(Cl)cc2C2C=CCC12 (stereo unspecified)	-0.4	-5.0	.	-0.4	4.4	-4.9
Cc1cccc(N2CCN(C3C(=O)Nc4ccccc4-n4nnnc43)CC2)c1C (stereo unspecified)	.	.	-0.7	.	.	.
CCCCCn1c(=O)[nH]c2cc(C(=O)NCCCN(C)Cc3ccccc3)ccc2c1=O	-8.1	-1.3	1.1	-2.5	1.3	-1.1
CCOC(=O)C1=CN(Cc2cccc(F)c2)S(=O)(=O)NC1CCc1ccccc1 (stereo unspecified)	-1.1	-4.1	-0.6	.	.	1.2
O=C(CN1CCN(CC(=O)c2ccccc2)CC1)c1ccccc1	11.6	2.6	0.7	.	.	-9.0
O=C(CNC(=O)c1ccccc1)NCCc1ccc(O)c(O)c1	-2.6	5.3	0.5	-4.0	-3.5	-4.9
CC(C)C[C@@H]1NC(=O)[C@@H]2CSCCS(=O)(=O)N2C1=O	.	.	-0.6	.	.	.
Cc1cccc(-n2c(C)n[nH]c2=S)c1	1.6	2.8	2.8	-2.3	8.0*	-0.8
Cc1cc(=O)oc(C)c1C(=O)OCC(=O)c1ccc(Cl)c(Cl)c1	-7.2	-5.2	0.3	5.3*	1.0	-9.1
Cc1cc(C)nc(-n2nc(C)cc2NC(=O)C(C)C)n1	-1.2	-1.7	-1.1	-3.6	1.9	-2.2
COc1ccc(NC(=O)NCc2ccncc2)c(OC)c1	2.7	-2.2	0.1	-3.0	-0.1	-2.8
CCN1CCN(Cc2c(O)ccc3c2O/C(=C\C=C\c2ccccc2OC)C3=O)CC1	-1.3	0.4	1.6	27.6*	4.7	-3.9
OC(c1ccccc1)(c1ccccc1)C1CCN(CCCOc2ccncc2)CC1	.	.	-0.3	.	.	.
SMILES	PKA-R1A activ	PKA-R2B activ	MsrA inh	IMP-1 inh	VIM-2 inhibitor	MsrA act
CCNc1nc(NCC)nc(N/N=C/c2ccc(OC)cc2)n1	.	.	0.7	-2.4	-1.7	-5.2
NC(=O)C1=C[C@@H](c2csc3ccccc23)C[C@@H](OCCCCO)O1	13.7	5.9	-0.3	6.3*	2.9	2.8
O=C(N/N=C/c1ccc(OC(=O)c2cccc(Br)c2)cc1)c1cccnc1	-3.2	2.0	-0.2	9.7*	-1.2	-13.2
Cn1c(=O)cc2c3c(c(N4CCCCC4)ccc31)C(=O)c1ccccc1-2	.	.	0.6	1.3	10.4*	-12.2
COc1ccc2cc1Oc1ccc(cc1)C[C@H]1c3c(cc(OC)c4c3Oc3c(ccc5c3[C@H](C2)N(C)CC5)O4)CCN1C	-1.2	3.0	.	.	.	5.8
Oc1c(Cl)cc(Cl)cc1CNc1ccc(Br)cn1	-17.1	-24.4	0.3	6.1*	-2.1	-9.0
Nc1ccccc1O	i	i	.	.	.	9.4*
Nc1c2c(=O)[nH]c(O)cc2nn1-c1ccccc1	-3.8	5.2	-0.7	.	.	-3.3
CCOC(=O)c1cc2occc2n1Cc1ccc(F)cc1	-6.1	-4.0	-1.2	24.1*	-2.6	-3.2
COc1ccc(C(=O)CC(Sc2ccccc2N)c2ccc(OC)cc2)cc1 (stereo unspecified)	1.2	2.2	1.0	.	.	0.1
CC(C)c1nc(C(=O)N2CCCC(N3CCN(c4cccc(Cl)c4)CC3)C2)cs1 (stereo unspecified)	8.8	-7.5	0.7	-3.4	-0.9	-0.7
c1ccc(CNc2ncnc3ccccc23)cc1	-3.4	3.0	0.7	-1.9	0.9	-0.6
Cc1c(CC(=O)O)c(=O)oc2c(C)c(OCc3ccc(F)cc3Cl)ccc12	2.4	6.2	0.4	20.4*	-1.9	-2.2
CCOC(=O)c1cnc(-n2nc(C)cc2C)nc1NCCO	-2.1	-7.7	0.1	-1.9	0.9	-0.5
Cn1c(SCC(=O)O)nc2ccccc2c1=O	5.0	7.8	-0.1	-0.3	11.4*	-4.6
C=CCCC1CN(Cc2ccc(OC)cc2)S(=O)(=O)c2c(cccc2Sc2ccc(OC)c(OC)c2)O1 (stereo unspecified)	.	.	0.9	.	.	.
O=C(O)c1ccccc1OCc1ccccc1Br	5.0	-2.2	-0.7	1.2	9.1*	-1.1
COc1ccc(C(=O)Nc2cccc(C)n2)cc1S(=O)(=O)N1CCCc2ccccc21	-2.4	-0.3	-0.1	.	.	-5.4
CN(C(=O)c1ccc(NC(=O)Cc2cccc(NC(=O)C3CCCN(C(=O)C4CCCCC4)C3)c2)cc1)C1CCCC1 (stereo unspecified)	2.0	-10.9	-1.0	.	.	-2.1
CCCOc1cccc(C(=O)NC(=S)Nc2ccc(N3CCN(C)CC3)cc2)c1	.	.	4.0	0.3	12.1*	-3.2
Cc1cc(C(=O)C(C)OC(=O)C2=NNC(=O)CC2)c(C)n1-c1ccc(OC(F)F)cc1 (stereo unspecified)	-10.2	-5.8	0.0	5.2*	0.9	-0.9
CCc1c(C)c2cc(Cl)c(O)c(CN(CC)CC)c2oc1=O	-5.4	1.1	4.2	8.8*	-2.0	-3.9
O=C(NCc1ccncc1)[C@@H]1CCCN1C(=O)[C@@H]1CCCN1	.	.	-0.7	.	.	-1.8
